Assay results from ChEMBL document CHEMBL4732032, “Discovery of novel JAK2 and EGFR inhibitors from a series of thiazole-based chalcone derivatives” (RSC Med Chem, 2021).

How the values were obtained:
[1] = Antiproliferative activity against human HMC 1.1 cells harboring KIT V560G mutant assessed as inhibition of cell proliferation measured after 72 hrs by MTS assay; format: functional, cell-based; settings: HMC-1.1, 72 h
[2] = target: T1, Epidermal growth factor receptor (Homo sapiens, UniProt P00533); assay: Inhibition of EGFR (unknown origin)
In short: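 ADP-Glo luminescent kinase assay in 40 mM Tris–HCl pH 7.5, 20 mM MgCl2, 0.1 mg/mL BSA. EGFR added at 1.25 ng/μL with inhibitor, then a mix of 5 μM ATP and 2.5 μM poly(Glu-Tyr); reaction run 1 h at room temperature. ADP-Glo reagent added for 40 min, then detection reagent for 30 min. Run in triplicate; % inhibition calculated against a no-inhibitor control.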

A-431 = assay: Cytotoxicity against human A-431 cells expressing EGFR assessed as reduction in cell viability incubated for 72 hrs by MTT assay; format: functional, cell-based; settings: A-431, 72 h
A549 = assay: Cytotoxicity against human A549 cells expressing EGFR assessed as reduction in cell viability incubated for 72 hrs by MTT assay; format: functional, cell-based; settings: A549, 72 h
Vero = assay: Cytotoxicity against African green monkey Vero cells assessed as reduction in cell viability incubated for 72 hrs by MTT assay; settings: Chlorocebus sabaeus
[3] = target: T1, Epidermal growth factor receptor; assay: Inhibition of human EGFR TK domain expressed in Escherichia coli BL21 (DE3) pLysS using poly-Glu-Tyr (51 to 68 residues) as substrate incubated for 1 hr by ADP-Glo assay
HEL 92.1.7 = assay: Cytotoxicity against human HEL 92.1.7 cells expressing JAK2 assessed as reduction in cell viability incubated for 72 hrs by presto blue reagent assay; format: functional, cell-based; settings: HEL 92.1.7, 72 h
[4] = Potency index, ratio of ruxolitinib IC50 to test compound IC50 for human HEL 92.1.7 cells expressing JAK2 assessed as reduction in cell viability incubated for 72 hrs by presto blue reagent assay; format: functional
[5] = target: Tyrosine-protein kinase JAK2 (Homo sapiens, UniProt O60674); assay: Inhibition of recombinant human JAK2 JH1 domain expressed in baculovirus infected insect cells using poly-Glu-Tyr (51 to 68 residues) as substrate incubated for 1 hr in presence of ATP by ADP-Glo assay
TF-1 = assay: Cytotoxicity against human TF-1 cells expressing JAK2 assessed as reduction in cell viability incubated for 72 hrs by presto blue reagent assay; format: functional, cell-based; settings: TF-1, 72 h
[6] = Potency index, ratio of erlotinib IC50 to test compound IC50 human A549 cells expressing EGFR assessed as reduction in cell viability incubated for 72 hrs by MTT assay; format: functional

Tyrosine-protein kinase JAK2, sequence (O60674 whole entry, the tested form may be a part): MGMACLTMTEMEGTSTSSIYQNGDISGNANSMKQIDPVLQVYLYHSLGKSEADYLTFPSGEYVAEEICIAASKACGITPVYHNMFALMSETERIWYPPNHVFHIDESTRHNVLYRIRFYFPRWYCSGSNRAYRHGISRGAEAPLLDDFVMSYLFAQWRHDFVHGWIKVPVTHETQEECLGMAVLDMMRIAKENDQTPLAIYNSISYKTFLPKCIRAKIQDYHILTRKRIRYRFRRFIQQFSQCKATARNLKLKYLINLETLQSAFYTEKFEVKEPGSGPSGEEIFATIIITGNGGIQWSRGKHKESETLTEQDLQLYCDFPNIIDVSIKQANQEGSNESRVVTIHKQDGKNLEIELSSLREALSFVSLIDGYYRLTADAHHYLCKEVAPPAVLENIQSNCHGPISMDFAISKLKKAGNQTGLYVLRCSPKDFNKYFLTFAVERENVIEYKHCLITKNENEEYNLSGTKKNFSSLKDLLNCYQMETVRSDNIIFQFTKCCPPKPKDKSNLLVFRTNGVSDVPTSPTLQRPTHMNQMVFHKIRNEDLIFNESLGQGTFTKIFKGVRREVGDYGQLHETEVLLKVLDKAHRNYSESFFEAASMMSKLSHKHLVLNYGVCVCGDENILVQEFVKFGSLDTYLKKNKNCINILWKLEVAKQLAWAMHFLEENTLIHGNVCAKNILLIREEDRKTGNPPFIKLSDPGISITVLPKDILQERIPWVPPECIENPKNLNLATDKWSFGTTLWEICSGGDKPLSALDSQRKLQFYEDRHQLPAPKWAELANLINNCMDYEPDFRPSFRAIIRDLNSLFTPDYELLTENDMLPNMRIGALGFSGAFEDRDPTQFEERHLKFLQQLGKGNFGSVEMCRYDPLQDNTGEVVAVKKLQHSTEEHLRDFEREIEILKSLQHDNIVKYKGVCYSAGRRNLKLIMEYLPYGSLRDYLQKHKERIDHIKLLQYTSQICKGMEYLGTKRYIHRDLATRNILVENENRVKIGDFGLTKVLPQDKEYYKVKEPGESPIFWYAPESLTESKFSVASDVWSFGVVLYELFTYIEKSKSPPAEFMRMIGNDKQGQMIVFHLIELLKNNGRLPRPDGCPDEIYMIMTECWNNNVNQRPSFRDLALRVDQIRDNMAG
T1 sequence (P00533 whole entry): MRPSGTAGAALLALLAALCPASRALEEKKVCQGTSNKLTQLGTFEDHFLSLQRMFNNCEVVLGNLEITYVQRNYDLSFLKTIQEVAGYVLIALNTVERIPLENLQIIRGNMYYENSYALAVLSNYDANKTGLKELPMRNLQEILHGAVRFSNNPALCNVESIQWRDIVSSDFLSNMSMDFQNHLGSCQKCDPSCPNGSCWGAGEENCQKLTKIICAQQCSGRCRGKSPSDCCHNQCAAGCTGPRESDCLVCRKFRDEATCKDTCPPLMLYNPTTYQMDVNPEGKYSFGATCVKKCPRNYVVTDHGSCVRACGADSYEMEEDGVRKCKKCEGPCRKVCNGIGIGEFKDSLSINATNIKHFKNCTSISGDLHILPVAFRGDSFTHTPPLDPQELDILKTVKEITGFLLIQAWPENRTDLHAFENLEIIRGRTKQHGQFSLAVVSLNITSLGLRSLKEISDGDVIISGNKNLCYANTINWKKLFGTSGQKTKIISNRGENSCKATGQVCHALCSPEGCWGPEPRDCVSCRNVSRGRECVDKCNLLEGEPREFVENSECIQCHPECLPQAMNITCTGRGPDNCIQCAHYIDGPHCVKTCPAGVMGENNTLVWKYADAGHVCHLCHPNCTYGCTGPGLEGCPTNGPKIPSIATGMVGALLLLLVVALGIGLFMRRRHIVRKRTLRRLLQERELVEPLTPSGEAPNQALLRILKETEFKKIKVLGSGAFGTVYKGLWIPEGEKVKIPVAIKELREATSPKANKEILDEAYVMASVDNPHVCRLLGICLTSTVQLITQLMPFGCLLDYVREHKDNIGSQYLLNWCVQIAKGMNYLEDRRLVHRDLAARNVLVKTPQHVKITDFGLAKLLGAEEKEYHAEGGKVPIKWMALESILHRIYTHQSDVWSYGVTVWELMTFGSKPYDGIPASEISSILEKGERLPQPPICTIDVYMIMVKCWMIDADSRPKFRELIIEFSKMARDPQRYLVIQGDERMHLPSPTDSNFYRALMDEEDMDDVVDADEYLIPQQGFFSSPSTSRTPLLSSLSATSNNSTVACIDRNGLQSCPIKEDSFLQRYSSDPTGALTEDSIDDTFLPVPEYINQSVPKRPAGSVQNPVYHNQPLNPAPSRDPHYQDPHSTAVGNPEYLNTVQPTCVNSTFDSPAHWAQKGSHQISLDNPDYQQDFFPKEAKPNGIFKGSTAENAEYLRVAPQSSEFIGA

Compound | IC50 (A-431) [µM] | IC50 (A549) [µM] | IC50 (Vero) [µM] | IC50 [3] [µM] | IC50 (HEL 92.1.7) [µM] | Ratio IC50 [4] | IC50 [5] [µM] | IC50 (TF-1) [µM] | further results
Cc1cn(-c2cc(NC(=O)c3ccc(Nc4nc(-c5cccnc5)cs4)c(C)c3)cc(C(F)(F)F)c2)cn1 | – | – | – | – | – | – | – | – | IC50 [1]: 0.138 µM
O=C(Cc1csc2nc3ccccc3n12)Nc1ccccc1O | – | – | – | – | – | – | – | – | IC50 [2]: 0.055 µM
CNc1nc(C)c(C(=O)/C=C/c2cccs2)s1 | 28.5 | 62.1 | > 100 | – | – | – | – | – | –
CNc1nc(C)c(C(=O)/C=C/c2nccs2)s1 | – | – | > 100 | 0.256 | 6.89 | 2 | 0.0203 | 30.2 | –
CNc1nc(C)c(C(=O)/C=C/c2ccsc2)s1 | – | – | – | 0.144 | 9.96 | 2 | 0.0176 | 32 | –
CNc1nc(C)c(C(=O)/C=C/c2ccc(O)cc2)s1 | 8.04 | 16.3 | > 100 | 0.0337 | – | – | 0.0339 | – | Ratio IC50 [6]: 2
